High-throughput results as filed in PubChem BioAssay.
An excerpt weighted towards active compounds, which were near 1.9% of everything screened.
TDP2 absorb – blocks human TDP2 phosphodiesterase activity; hit rate 0.34% among 370,000; O95551; recombinant TDP2, T5PNP hydrolysis, p-nitrophenol absorbance 415 nm; inhibition, % at 12.8 µM;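 active = inhibition above the mean of all tested compounds plus 3 SD, set per campaign, cut at about 25% in these data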
Target sequence (O95551 whole entry, looked up): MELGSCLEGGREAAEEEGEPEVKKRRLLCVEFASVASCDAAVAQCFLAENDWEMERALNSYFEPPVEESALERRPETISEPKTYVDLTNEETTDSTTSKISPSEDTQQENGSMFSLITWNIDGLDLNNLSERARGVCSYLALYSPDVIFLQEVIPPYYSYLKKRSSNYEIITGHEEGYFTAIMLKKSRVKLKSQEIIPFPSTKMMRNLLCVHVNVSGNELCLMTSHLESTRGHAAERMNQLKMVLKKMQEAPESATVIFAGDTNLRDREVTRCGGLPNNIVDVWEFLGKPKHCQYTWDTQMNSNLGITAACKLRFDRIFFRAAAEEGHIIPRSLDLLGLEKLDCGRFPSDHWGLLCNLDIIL
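Assay system: recombinant human TDP2 / Reagent: T5PNP substrate at 5 mM, a TopII-DNA adduct mimic / Measured by: epi absorbance from released p-nitrophenol / Evaluation: % inhibition relative to enzyme-containing and enzyme-free wells / Control set: enzyme-free and DMSO wells / Replicates: each compound tested once, singlicate / Schedule: enzyme reaction with compound for 2 h at 37 °C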
LEDGF integ inh – blocks HIV-1 LEDGF/p75-dependent DNA integration; inhibition, % at 3.7 µM; hit rate 0.64% among 370,000; TR-FRET IN-LEDGF/p75 DNA integration, Eu/Cy5;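 active = inhibition above the screen-wide mean plus 3 SD, cut at about 13% in these data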;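 note: signal is the Cy5 over europium emission ratio at 671 and 618 nm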
MBD2 inh – MBD2-methylated oligo binding inhibition. inhibition, % at 4.4 µM. hit rate 0.31% among 370,000. TR-FRET, MBD2 binding to methylated oligonucleotide. Q9UBB5; in the data active = inhibition above about 13%
Tn7 DDE FP – DD(E)-Tn7 binding inhibition, primary FP screen; inhibition, % at 8.3 µM; hit rate 0.13% among 370,000; FP displacement of FITC-Tn7 peptide from fibrin DD(E); 0% = median of compound wells per plate;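 active = inhibition above the mean of compounds falling within the control limits plus 3 SD of them, cut at about 14% in these data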
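System: human fibrin DD(E); quantity: Fibrin-DD(E) at 2 µM final; also added: fluorescent Tn7 probe at 0.1 µM; compound dosing: single nominal test concentration of 8.3 µM per compound; schedule: 10 min preincubation, 3 h with tracer, room temperature; detection: fluorescence polarization of the labelled Tn7 tracer; repeats: one replicate per compound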
UHRF1 binding – UHRF1 methyl-DNA binding inhibition; Q96T88; UHRF1 binding to methylated oligo, TR-FRET; inhibition, % at 4.4 µM; hit rate 0.75% among 370,000; AID 687016; in the data active = inhibition above about 21%;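 note: UHRF1 SRA domain binding a hemimethylated CpG hairpin DNA probe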
DDE Tn6 FP inh – inhibitors of Tn6 peptide binding to human fibrin DD(E); Fibrin DD(E) TRITC-Tn6 fluorescence polarization displacement; hit rate 0.21% among 370,000; inhibition, % at 8.3 µM; P02675;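 active = inhibition above a per-campaign cutoff: mean of compounds within control limits plus 3 SD, cut at about 15% in these data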
Tn6 DDE ctr – counter-screen for inhibitors of Tn6 peptide binding to fibrin DD(E); shares compounds with DDE Tn6 FP inh; TRITC-Tn6 fluorescence polarization displacement; 0% = median of compound wells, not DMSO; inhibition, % at 8.3 µM; hit rate 2% among 680; AID 720621;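 active = inhibition above the mean of test compounds lying between the control limits plus 3 SD of those, cut at about 14% in these data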
DDE Tn6 confirm – confirmation of inhibitors of Tn6 binding to human fibrin DD(E). hit rate 10% among 680. shares compounds with DDE Tn6 FP inh. FP displacement of TRITC-Tn6 peptide from DD(E); 0% = per-plate median of test wells. inhibition, % at 8.3 µM;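 active = inhibition above the mean of compounds lying within the control limits plus 3 SD, cut at about 16% in these data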
TDP2 inh conf – confirmation of human TDP2 inhibitors; shares compounds with TDP2 absorb; recombinant human TDP2, absorbance read-out; inhibition, % at 12.8 µM; hit rate 22% among 1,100; AID 743263; in the data active = inhibition above about 25%
IN multimer up – activates HIV-1 integrase multimerization in LEDGF counter-screen | shares compounds with LEDGF integ inh | TR-FRET HIV-1 integrase multimerization, biochemical | activation, % at 7.7 µM | hit rate 17% among 2,000 | AID 1053131; in the data active = activation above about 8.9%
TR-FRET interf – counter-screen for LEDGF/p75 integration inhibitors: TR-FRET optical interference | shares compounds with LEDGF integ inh | TR-FRET optical interference counterscreen, HIV-1 IN multimerization | inhibition, % at 7.7 µM | 2,000 tested, under 10 active;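 active = inhibition above the mean over all tested compounds plus 3 SD, which no compound reached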
IN-LEDGF confirm – LEDGF/p75-dependent HIV-1 integration inhibition, confirmation; hit rate 36% among 2,000; TR-FRET LEDGF/p75-dependent HIV-1 integration, biochemical; AID 1053136; shares compounds with LEDGF integ inh; inhibition, % at 3.7 µM; in the data active = inhibition above about 14%
Hits are given with their value; - = inactive; . = no result shown; + = active, no number.

SMILES | TDP2 absorb | LEDGF integ inh | MBD2 inh | Tn7 DDE FP | UHRF1 binding | DDE Tn6 FP inh | Tn6 DDE ctr | DDE Tn6 confirm | others
O=C(Nc1cccc([N+](=O)[O-])c1)NC1CCCCN(Cc2ccc(Cl)cc2)C1=O (centres undefined) | - | - | - | - | - | - | . | .
Fc1cccc(Cl)c1CNc1ccc(N2CCCC2)cc1 | - | - | - | - | - | 20.4 | - | -
COC(=O)C1=C(C)N(Cc2cccc(C(F)(F)F)c2)C(=NCc2cc(OC)c(OC)c(OC)c2)NC1CCc1ccccc1 (centres undefined) | - | - | - | - | - | - | . | .
Oc1cc2c(cc1O)C1c3ccc(O)c(O)c3OCC1(O)C2 (centres undefined) | - | 89.1 | - | - | - | 33.4 | - | 20.7 | IN multimer up=40.7;TR-FRET interf=-;IN-LEDGF confirm=78.6
CC(C)CNC(=O)OCc1cn(Cc2ccc(F)c(F)c2)nn1 | - | - | - | - | - | - | . | .
COC(=O)/C(=C/Nc1ccc(O)cc1)[N+](=O)[O-] | - | 25 | - | - | - | 46 | - | - | IN multimer up=-;TR-FRET interf=-;IN-LEDGF confirm=-
COC(=O)C1CN(CC(C)C)CCS(=O)(=O)N1Cc1ccc(OC)cc1 (centres undefined) | - | - | - | - | - | - | . | .
CC(=O)Nc1ccc(NC(=O)c2ccc(S(=O)(=O)N(C)c3ccccc3)cc2)cc1 | - | - | - | - | - | - | . | .
Cn1nc(C(C)(C)C)cc1N1C(=O)CCC1(C)C(=O)NCc1ccccc1 (centres undefined) | - | - | - | - | - | - | . | .
CCOC(=O)C1(C)C(=O)CC2c3nc4ccccc4cc3CN2C1=O (centres undefined) | - | - | - | - | - | 74.8 | - | 47.4
NC(N)=N/N=C/c1ccccc1OC(F)F | - | - | - | - | - | 17.1 | - | -
COc1ccccc1NS(=O)(=O)c1cc(C(=O)NCC(c2ccco2)N(C)C)ccc1C (centres undefined) | - | - | - | - | - | - | . | .
Cc1cc(N2C(=O)C(=O)/C(=C(/O)c3ccccc3)C2c2cccs2)no1 (centres undefined) | - | - | - | - | - | 20.8 | - | -
C[C@@H]1CN(Cc2nc(-c3ccc(Cl)cc3)no2)C[C@H](C)O1 | - | - | - | - | - | 16.9 | - | -
C=CCn1c(C)cc(C(=O)CSc2nc3ccccc3c(=O)[nH]2)c1C | - | - | - | - | - | - | . | .
CCC(=O)NC(Nc1sc2c(c1C(=O)OC)CCN(C)C2)(C(F)(F)F)C(F)(F)F | - | - | - | - | - | 17.1 | - | -
O=C(c1ccc(Br)cc1)N1CCN(S(=O)(=O)c2ccccc2)CC1 | - | - | - | - | - | 15.5 | - | -
Cc1ccc(Cc2c(-c3cccc(Br)c3)nc3ccc(Br)cn23)cc1 | - | - | - | - | - | - | . | .
Cc1cccc(C(C)C)c1NC(=O)COC(=O)Cc1ccsc1 | - | - | - | - | - | - | . | .
CCOC(=O)[C@]12CCCC=C1N(CCCOC)C(=O)[C@@H]2CC(=O)NCC12CC3CC(CC(C3)C1)C2 | - | - | - | - | - | - | . | .
COc1ccccc1NC(=O)/C=C/c1ccc(OC)c(S(=O)(=O)N2CCOCC2)c1 | - | - | - | - | - | 16.8 | - | -
COc1c2c(cc3c1c(=O)c1ccccc1n3C)OCO2 | - | - | - | - | - | - | . | .
O=C(CCc1nc2ccccc2c(=O)[nH]1)Nc1ccc(N2CCCCC2)cc1 | - | - | - | - | - | - | . | .
Clc1ccc(-c2noc(CN3CCCC3)n2)cc1 | - | - | - | - | - | - | . | .
CCOC(=O)C1(C)C=C(Nc2ccc(O)cc2)C(=O)N1c1ccc(O)cc1 (centres undefined) | 28 | 14 | - | - | - | 24 | - | - | TDP2 inh conf=-;IN multimer up=-;TR-FRET interf=-;IN-LEDGF confirm=-
SMILES | TDP2 absorb | LEDGF integ inh | MBD2 inh | Tn7 DDE FP | UHRF1 binding | DDE Tn6 FP inh | Tn6 DDE ctr | DDE Tn6 confirm | others
CN1CCc2c(sc3c2C(=O)NC(c2ccccc2)N3)C1 (centres undefined) | - | - | - | - | - | - | . | .
Cc1cc(C(=O)COc2cc(F)ccc2[N+](=O)[O-])c(C)n1C1CC1 | - | - | - | - | - | 15.9 | - | -
COc1ccc2c(CC#N)c[nH]c2c1 | - | - | - | - | - | 15.7 | - | -
C/C(=C\C(=O)c1ccccc1)Nc1ccc(O)cc1 | - | 20 | - | - | - | 17 | - | - | IN multimer up=-;TR-FRET interf=-;IN-LEDGF confirm=-
CC(C)C(Cl)=NOC(=O)Nc1ccc(S(N)(=O)=O)cc1 | - | - | - | - | - | 15.9 | - | -
CCOC(=O)CNC(=O)CSc1nc2ccccc2c(=O)n1-c1ccc(Cl)cc1 | - | - | - | - | - | - | . | .
Cc1cc(N2CCNC[C@H]2C)ccc1N1CCS(=O)(=O)CC1 | - | - | - | - | - | - | . | .
FC(F)(F)c1ccccc1Cn1ccc2ccc(-c3ccc4ccn(Cc5ccccc5C(F)(F)F)c4c3)cc21 | - | - | - | - | - | - | . | .
c1ccc(Oc2ccccc2-c2cc(NCCc3cccnc3)n3nccc3n2)cc1 | - | - | - | - | - | 16.7 | - | -
C=CCN(CC#Cc1ccc(OC)cc1)CC=C | - | - | - | - | - | - | . | .
Cc1ccc(-c2csc3ncnc(N4CCN(c5ccccc5O)CC4)c23)cc1 | - | - | - | - | - | 16.0 | - | -
O=C(O)c1ccc(S(=O)(=O)c2ccc3c(c2)C(=O)N(c2ccc(O)cc2)C3=O)cc1 | 38 | 16 | - | - | - | 48 | - | - | TDP2 inh conf=-;IN multimer up=-;TR-FRET interf=-;IN-LEDGF confirm=-
COC(=O)CC1COc2ccccc2N1C(=O)c1cccc(Cl)c1 (centres undefined) | - | - | - | - | - | - | . | .
C/C(=C\C(=O)c1cccnc1)Nc1ccc(O)cc1 | 27 | 17 | - | - | - | 44 | - | - | TDP2 inh conf=-;IN multimer up=-;TR-FRET interf=-;IN-LEDGF confirm=-
CCC(=O)Nc1cc(OC)c(NC(=S)Nc2ccccc2CC)cc1OC | - | - | - | - | - | 74.0 | - | -
CCC(C)(C)C1CCc2c(sc(N)c2C(N)=O)C1 (centres undefined) | - | - | - | - | - | 17.4 | - | -
Cc1cc(NC(=O)COC(=O)c2ccc([N+](=O)[O-])cc2Cl)no1 | - | - | - | - | - | 98.2 | - | -
